# GAA850 FXN act = FXN promoter activators, primary screen, cell-based, luciferase luminescence, HEK293 lucGAA850; HEK293 lucGAA850 FXN promoter luciferase reporter, 24 h; percent of 10 µM SAHA response; 360,000 compounds, 0.56% hits; activation, % at 6 µM; AID 540364, 2011;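 active = activation above the average of all compounds screened plus 3 SD, cutoff fixed separately per campaign, cut at about 7.5% in these data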;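 note: 0% = DMSO wells and 100% = 10 µM SAHA wells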
# Rce1 inhib = yeast Rce1p protease inhibitors, primary screen, biochemical, fluorescence, cell-free homogeneous | calls only | CAAX prenyl protease 2 (Saccharomyces cerevisiae (strain ATCC 204508 / S288c)), Q03530 | yeast membranes, quenched prenylated peptide cleavage fluorescence | 290,000 compounds, 0.27% hits;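 active = fall in fluorescence gain of 50% or more versus controls, with final raw signal at or below 3038400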;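 note: plate controls were neutral control wells for no effect and wells lacking membranes for full effect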
# proCasp7 act = procaspase-7 activators, primary screen, counter-screen for procaspase-3 activator project, biochemical, absorbance, HTS, human; AID 463210, 2010; Caspase-7 (Homo sapiens), P55210; recombinant procaspase-7, Ac-DEVD-pNA absorbance 405 nm; D23A/D198A/D206A triple mutant, cannot self-cleave; scale: DMSO 0, 5 µM enzyme 100; 330,000 compounds, 0.093% hits; activation, % at 8.5 µM;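 active = percent activation above the screen-wide mean plus 3 SD, cut at about 25% in these data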
# Target sequence (P55210 whole entry D23A/D198A/D206A): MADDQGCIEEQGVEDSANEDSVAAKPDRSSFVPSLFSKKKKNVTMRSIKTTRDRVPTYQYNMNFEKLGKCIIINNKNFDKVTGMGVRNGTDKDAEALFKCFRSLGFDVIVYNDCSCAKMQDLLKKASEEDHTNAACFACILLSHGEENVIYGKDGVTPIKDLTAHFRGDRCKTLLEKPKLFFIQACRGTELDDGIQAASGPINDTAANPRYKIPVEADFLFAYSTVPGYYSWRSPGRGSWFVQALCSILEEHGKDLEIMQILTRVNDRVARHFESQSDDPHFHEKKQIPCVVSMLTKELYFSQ
#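 Detection: p-Nitroaniline absorbance at 405 nm, read at 0 and 120 min; system: Uncleavable procaspase-7 mutant enzyme; evaluation: % activation from two-timepoint absorbance difference, scaled to controls; times: 1 h enzyme–compound preincubation and 2 h substrate reaction, both 25 °C; buffer or medium: Zinc-free HEPES pH 7.4 with 300 mM NaCl, 0.01% Triton X-100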
# proCasp3 act = activators of human procaspase-3 D3A mutant, primary screen, biochemical, absorbance, PC-3 D3A mutant, single concentration; Caspase-3 (Homo sapiens), P42574; recombinant procaspase-3 D3A, Ac-DEVD-pNA absorbance 405 nm; activation, % at 8.5 µM; 330,000 compounds, 0.11% hits; AID 463141, 2010;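 active = activation above the mean of all tested compounds plus 3 SD, cut at about 21% in these data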;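 note: 0% = DMSO alone and 100% = DMSO wells spiked with extra 5 µM PC-3 D3A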
# Target sequence (P42574 whole entry D9A/D28A/D175A): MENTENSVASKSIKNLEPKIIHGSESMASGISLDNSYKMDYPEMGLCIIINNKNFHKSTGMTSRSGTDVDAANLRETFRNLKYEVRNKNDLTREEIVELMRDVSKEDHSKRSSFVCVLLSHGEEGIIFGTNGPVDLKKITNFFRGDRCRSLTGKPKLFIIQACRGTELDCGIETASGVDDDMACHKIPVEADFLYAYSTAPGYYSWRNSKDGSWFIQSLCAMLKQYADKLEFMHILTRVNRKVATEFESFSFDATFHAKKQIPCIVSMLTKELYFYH
#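 Compound: 8.5 µM single point, 0.8% DMSO / Material: Autoprocessing-dead procaspase-3 D3A mutant enzyme / Timing: 1 h preincubation plus 2 h reaction at 25 °C / Medium: Zinc-free HEPES/NaCl buffer with 0.01% Triton X-100 at pH 7.4 / Technique: 405 nm absorbance of p-nitroaniline, reads at 0 and 120 min / Repeats: one well per compound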
# Lipid droplet = inhibitors of hepatocyte lipid droplet formation, primary screen, imaging, high-throughput imaging, BODIPY stain | AML12 mouse hepatocytes, oleate lipid droplets | inhibition, % at 6.5 µM | 240,000 compounds, 0.4% hits | AID 1656, 2009;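 active = lipid droplet intensity inhibited by at least 50%, with more than 500 cells counted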
#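 Assay system: AML12 mouse liver cells | Compound dosing: One dose, 6.5 µM compound | Read-out basis: Droplet intensity reduction, % inhibition | Measured by: Fluorescence imaging, 20x objective, two fields per well | Schedule: Overnight treatment with compound plus oleate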
# pCIP destab = p/CIP-EGFP fusion destabilizers, primary screen, fluorescence, F442A cells | Q05BA5 | 16 h | decrease of EGFP signal, % at 10 µM | 290,000 compounds, 0.01% hits;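 active = EGFP signal decrease of at least 30% at 10 µM or well 3 SD below plate mean, unless failing retest; inactive = the rest, including hits failing retest or dose response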
# GAA30 FXN cntr = GAA30 FXN promoter activators, confirmation, counter-screen for GAA850 frataxin promoter activator project, cell-based, luminescence, HEK293, lucGAA30, triplicate; shares compounds with GAA850 FXN act; HEK293 lucGAA30 FXN promoter luciferase, 24 h; DMSO = 0%, 5 µM ipriflavone = 100%; activation, % at 6 µM; 1,900 compounds, 66% hits;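 active = mean activation above the mean of solvent-only control wells plus 3 SD, cut at about 22% in these data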;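 note: counterscreen of GAA850 promoter hits where activity marks nonselective or luminescence artifacts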
# FXN GAA850 conf = FXN GAA850 promoter activators in reporter cells, confirmation, cell-based, luminescence, HEK293 lucGAA850, triplicate; shares compounds with GAA850 FXN act; HEK293 lucGAA850 FXN promoter luciferase reporter, 24 h; 100% = activation by SAHA; activation, % at 6 µM; 1,900 compounds, 86% hits;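 active = mean activation above a set limit taken from the primary screen, cut at about 8% in these data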;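 note: 0% = DMSO wells and 100% = 10 µM SAHA wells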
# Starred values were filed as active, the others as inactive; i = inactive; · = no result given. Most compounds without a hit are left out; they make up all but 1.2% or so of the library.
SMILES,GAA850 FXN act,Rce1 inhib,proCasp7 act,proCasp3 act,Lipid droplet,pCIP destab,GAA30 FXN cntr,FXN GAA850 conf
COc1ccc(Nc2cc(Nc3cccc(OC)c3)ncn2)cc1,7.8*,i,-9.4,-11.2,21.2,0.1,85.0*,26.3*
CCCCN(C(C)=O)c1c(CC)nc2ccc(C(=O)Nc3cccc(OCC(=O)N(C)C)c3)cn12,-0.8,·,·,·,·,·,·,·
CCS(=O)(=O)N1Cc2ccccc2CC1C(=O)Nc1nccs1 (centres undefined),8.2*,i,-6.3,-6.4,-1.2,12.0,108.8*,38.3*
C/C(=N\N=C\c1ccccc1F)c1nnn(-c2nonc2N)c1C,10.1*,i,14.9,2.2,-9.6,-5.7,88.3*,31.4*
CC(C)(C)Cc1c(-c2ccccc2)nc2ccc(Cl)cn12,2.0,·,·,·,·,·,·,·
Cc1cccc(NC(=O)Nc2ccccc2[N+](=O)[O-])n1,9.3*,i,1.9,5.9,3.1,5.9,67.2*,25.4*
COc1ccc(-c2coc3c(C(=O)NCC4CC4)cccc23)c(C)c1,0.5,·,·,·,·,·,·,·
Cc1cc(NS(=O)(=O)c2ccc(NC(=O)CCCOc3ccccc3C)cc2)no1,1.4,i,-1.5,1.9,9.5,-23.4,·,·
O=C(COC(=O)c1ccccc1SCC(=O)NC1CCS(=O)(=O)C1)NC1CCS(=O)(=O)C1 (centres undefined),2.0,i,-1.5,-1.8,5.4,16.4,·,·
CC(C)NC(=O)Nc1nnc([C@@H]2C[C@H](O)[C@@H](CO)O2)s1,-0.7,·,·,·,·,·,·,·
CCC(C)NC(=O)c1cnn2c(C)c3c(nc12)CCCC3 (centres undefined),7.8*,i,-7.8,-7.6,·,7.7,17.9,9.6*
CCCN1CCN(C(c2cc3cc(OCC)ccc3[nH]c2=O)c2nnnn2C2CCCCC2)CC1 (centres undefined),10.7*,i,-3.5,5.7,·,-21.3,16.9,7.9*
CC1(Cc2ccccc2OC(F)(F)F)C(=O)Nc2ccc(-c3ccsc3)cc21 (centres undefined),9.6*,·,·,·,·,·,-2.3,3.0
Cc1nn2c(N)c(C#N)cnc2c1-c1ccc(Cl)cc1,4.7,i,5.1,-0.9,-17.2,-0.2,·,·
Cc1ccc(S(=O)(=O)Nc2ccc3nc(C)sc3c2)cc1,-0.5,i,1.8,5.2,·,-14.8,·,·
COc1ccc(CCN(C)C(=O)CCc2nnc(-c3ccccc3)o2)cc1OC,9.3*,i,0.8,0.1,-7.5,-2.3,110.4*,30.6*
Cn1c(CNc2ccc(O)cc2)nc2ccccc21,8.3*,i,-2.2,-1.6,9.0,-20.9,86.2*,26.2*
CC1CC(C)(C)Nc2ccc(N=O)cc21 (centres undefined),12.5*,i,·,·,44.0,-2.5,58.3*,67.4*
CCOC(=O)c1ccc(NC(=O)CSc2nc3c(c(=O)n2C)SC(C)C3)cc1 (centres undefined),0.6,i,2.7,-3.4,·,-17.2,·,·
COc1ccccc1-c1ccc2c(c1)C(C)(Cc1cccc(C#N)c1)C(=O)N2 (centres undefined),11.4*,·,·,·,·,·,9.7,8.1*
Cc1nn(-c2ccccc2Cl)c(Cl)c1/C=N/Nc1cccc(C(=O)O)c1,7.8*,i,-3.0,-4.0,11.9,0.4,119.0*,40.5*
Cn1nc(N)c2ncc(-c3ccc(Cl)cc3)nc21,9.7*,·,·,·,·,·,98.5*,30.1*
COc1cccc(-c2ccc(-c3noc(-c4cccs4)n3)c(OC)n2)c1,-0.5,i,4.2,-1.7,2.8,4.2,·,·
CC(C)NC(=O)c1cc(C2CCCCN2C(=O)c2cc(C(C)(C)C)nn2C)on1 (centres undefined),0.2,·,·,·,·,·,·,·
CCCCC(=O)N/N=C/c1ccc(Sc2cccc3cccnc23)o1,15.1*,i,-1.3,-2.5,-1.1,0.2,25.2*,7.7*
SMILES,GAA850 FXN act,Rce1 inhib,proCasp7 act,proCasp3 act,Lipid droplet,pCIP destab,GAA30 FXN cntr,FXN GAA850 conf
CCCN(C(=O)C1CCN(S(=O)(=O)c2ccc(OC)c(OC)c2)CC1)C1CCS(=O)(=O)C1 (centres undefined),1.6,i,0.2,-1.5,·,·,·,·
C[C@H]1c2cccc(O)c2C(O)=C2C(=O)[C@]3(O)C(O)=C(C(N)=O)C(=O)[C@@H](N(C)C)C3[C@@H](O)C21 (some centres undefined),16.0*,i,-6.3,-7.1,·,·,18.2,4.7
Cc1nn2c3ccccc3nc2c2ccccc12,11.2*,i,-2.5,0.1,·,6.3,75.3*,31.0*
COc1ccccc1NC(=O)c1coc(=O)c(Br)c1,7.9*,i,-0.9,2.0,-8.2,-8.9,128.7*,68.6*
CNS(=O)(=O)c1ccc(CCC(=O)N2CCN(c3ccccc3OC)CC2)cc1,-0.8,i,7.3,16.1,-0.7,-8.8,·,·
CC(C)c1ccc(-n2nnnc2SCc2nc(N)nc(N)n2)cc1,3.0,·,·,·,·,·,·,·
COc1ccc(Nc2cc(Nc3ccc(OC)cc3)ncn2)cc1,-0.8,i,7.8,1.0,-9.4,4.7,·,·
Cc1ccc(Nc2nc3ccccc3[nH]2)nc1,9.4*,i,13.3,3.2,-2.9,-14.1,85.6*,42.5*
CCc1nc2ccc(C(=O)NCCN3CCNC3=O)cn2c1N(C)Cc1ccc(OC)cc1,14.1*,·,·,·,·,·,22.4*,5.5
Cc1c(C)c2ccc(OC(C)C(=O)NCCN3CCOCC3)c(C)c2oc1=O (centres undefined),1.5,i,-4.2,1.3,13.5,-2.9,·,·
C[C@H](CO)N1C[C@H](C)[C@H](CN(C)C(=O)c2ccccc2)OCc2ccccc2-c2c(n(C)c3ccccc23)C1=O,8.5*,·,·,·,·,·,4.6,5.3
c1coc(C2=NC(c3ccco3)C(c3ccco3)N2)c1 (centres undefined),0.0,·,·,·,·,·,·,·
CCCC(=O)N1CCC1(C)C(=O)Nc1cccc(F)c1 (centres undefined),2.1,·,·,·,·,·,·,·

# Screening data from PubChem BioAssay.
